# An excerpt weighted towards active compounds, which were near 1.6% of everything screened.
# PABP1 MLLE inh: inhibitors of PABP1 MLLE–PAM2 peptide binding, primary screen, biochemical, fluorescence polarization, FITC-PAM2, GST-MLLE; AID 588489, 2011; inhibition, % at 20 µM; Polyadenylate-binding protein 1 (Homo sapiens), P11940; 360,000 compounds, 0.36% hits; in the data active = inhibition above about 35%, passing the limit was not always enough;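 note: plate controls were DMSO wells with GST-MLLE for no effect and wells lacking GST-MLLE protein for full effect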
# RBBP9 inhibitor: human RBBP9 inhibitors, primary screen, biochemical, fluorescence polarization, FP-Rh probe, HTS. AID 1515, 2009. inhibition, % at 7.94 µM. recombinant RBBP9. 220,000 compounds, 0.2% hits;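 active = inhibition above the campaign mean of all tested compounds plus 3 SD, cut at about 14% in these data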;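 note: plate controls were DMSO wells with RBBP9 for no effect and wells lacking RBBP9 protein for full effect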
# Target sequence (O75884 whole entry, looked up): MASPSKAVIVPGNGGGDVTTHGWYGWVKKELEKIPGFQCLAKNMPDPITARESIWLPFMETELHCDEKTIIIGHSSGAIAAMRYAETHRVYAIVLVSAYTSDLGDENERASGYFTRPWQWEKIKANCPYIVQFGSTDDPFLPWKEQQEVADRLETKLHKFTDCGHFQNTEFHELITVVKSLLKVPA
#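 Test system: recombinant human RBBP9; Timing: 30 min then 45 min, 25 °C; Detection: fluorescence polarization; Control set: RBBP9 with DMSO as uninhibited control, no-protein wells as full inhibition; Compound dosing: one concentration, 7.94 µM nominal, 0.794% DMSO; Probe or stimulus: FP-Rh activity-based probe, 375 nM before mixing.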
# eIF4H FP inh: human eIF4H binding inhibitors, primary screen, translation initiation inhibitor project, biochemical, uHTS, fluorescence polarization | Eukaryotic translation initiation factor 4H (Homo sapiens), Q15056 | eIF4H fluorescence polarization binding assay | inhibition, % at 35 µM | 290,000 compounds, 0.94% hits;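 note: calls also rest on retests at 20 µM and on dose response follow-up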
# PABP FP inh: PABP poly(A) RNA binding inhibitors, primary screen, biochemical, fluorescence polarization, uHTS. calls only at 35 µM. 290,000 compounds, 1% hits. Polyadenylate-binding protein 1 (Homo sapiens), P11940;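 note: calls also rest on retests at 20 µM and on dose response follow-up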
# TCR CD3 inh: inhibitors of human TCR-CD3 interaction, primary screen, biochemical, fluorescence, TAMRA-labeled TCR probe. inhibition, % at 9.4 µM. 360,000 compounds, 0.37% hits. AID 651800, 2012; in the data active = inhibition above about 19%;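 note: recombinant mutant TCR 2C K166C tagged with TAMRA read by polarization; 0% = receptor in buffer alone and 100% = receptor with positive control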
# Numbers without * were called inactive; i = inactive; ? = inconclusive; nt = not tested or not shown; + = active, no number. Unless noted, the rule behind the calls is not given here.
SMILES,PABP1 MLLE inh,RBBP9 inhibitor,eIF4H FP inh,PABP FP inh,TCR CD3 inh
CN(Cc1ccc(Cl)cc1)C(CCc1ccccc1)C(=O)NC1CCCCC1 (stereo not given),-2,nt,nt,nt,-1
O=C1c2nc3cc(-c4ccco4)[nH]n3c(=O)c2CN1Cc1ccccc1,12,-1,85*,+,1
Cc1ccc(S(=O)(=O)/N=C2/C=C(C3C(=O)CC(C)(C)CC3=O)C(=O)c3ccccc32)cc1,44*,1,6,i,0
N#CCCN(Cc1cccnc1)C(=S)NC(=O)c1ccco1,14,-2,7,+,1
COc1ccccc1CC(=O)NCC1CCCO1 (stereo not given),9,nt,-5,i,3
Cc1nnc(SCC(=O)Nc2ccccc2)[nH]c1=O,29,-1,-1,i,-2
CCCCS(=O)(=O)N1CCCc2nc(-c3ccc(OC)cc3)ccc21,nt,nt,nt,nt,0
CCOC(=O)C1CCN(C(=O)NS(=O)(=O)c2ccc(C)cc2)CC1,3,0,3.0*,+,-3
Cc1cccn2cc(-c3ccccc3)nc12,-5,-6,13,i,5
Cc1noc(C)c1S(=O)(=O)N1CCCc2nc(-c3ccc(Br)cc3)ccc21,nt,nt,nt,nt,-6
O=C(Cc1cccs1)N/N=C/C=C\c1ccco1,-6,-7,103*,+,14
COc1ccc(/C=C(/CC(=O)Nc2ccccc2)c2nc3ccccc3s2)cc1,-37,-7,4,i,-5
O=C(CCCN1C(=O)/C(=C/c2ccccc2Cl)SC1=S)NCCCN1CCOCC1,41*,nt,-9,i,-40
N#C/C(=C/c1ccc(OCc2ccc(C(=O)O)cc2)cc1)C(=O)Nc1ccccc1,-130,nt,21,+,nt
CCN(CC)c1ccc(N=Cc2ccccc2[N+](=O)[O-])cc1,24,-3,2,i,13
CN1C2C=C3C(C#N)=C(N)C(C#N)(C#N)[C@@H](c4cccs4)C3C1CC2 (stereo not given in full),17,10,59*,+,3
O=C(COc1ccccc1)Nc1nc(-c2cccnc2)cs1,6,nt,nt,nt,-1
S=c1[nH]nc(-c2cccnc2)n1/N=C/C=C/c1ccco1,-15,-10,96*,i,1
C[C@H](O)[C@H](O)[C@H]1CNc2nc(N)[nH]c(=O)c2N1,89*,nt,nt,nt,2
CC(=O)Nc1ccc(S(=O)(=O)Nc2cccc3[nH]ncc23)cc1,1,-7,6,i,3
COC(=O)c1cc2c(c3c4cc(F)ccc4n(S(=O)(=O)c4ccccc4)c13)C(=O)N(Cc1ccc(C(F)(F)F)cc1)C2,nt,nt,nt,nt,-5
CCC(=O)NCCCc1nc2ccccc2n1Cc1ccccc1F,1,-5,-9,+,-3
CC(=O)NC(c1ccccc1)c1cc(Cl)c2cccnc2c1O (stereo not given),3,nt,22,i,-11
CCc1noc(C)c1C(=O)N1CCN(S(=O)(=O)c2ccccc2C(F)(F)F)CC1,88*,nt,nt,nt,-4
Fc1ccc(Br)cc1C1C=C(c2cccnc2)Nc2ncnn21 (stereo not given),48*,-4,5,i,nt
SMILES,PABP1 MLLE inh,RBBP9 inhibitor,eIF4H FP inh,PABP FP inh,TCR CD3 inh
CC(C)[C@H](NC(=O)C1CCCC1)C(=O)N1CCC[C@H]1C(=O)NCCc1ccccc1Cl,nt,nt,nt,nt,2
Cc1ccc(S(=O)(=O)N(CC(=O)O)Cc2ccco2)cc1,13,-5,71*,+,5
Fc1ccc(-[n+]2nc(Nc3ccccc3)sc2-c2cccc(Cl)c2Cl)cc1,50*,nt,-8,i,7
CSc1ccc(C(c2c(C(=O)O)[nH]c3ccccc23)c2c(C(=O)O)[nH]c3ccccc23)cc1,-5,nt,53*,i,1
COC(=O)Nc1nnc(-c2ccncc2)s1,36*,2,-8,i,-1
c1cncc(-c2nnc(SCc3nc4ccccc4[nH]3)o2)c1,-23,-6,-1,i,7
Cc1nc2cc(C(=O)O)ccc2s1,39*,-5,-15,i,-2
Cc1cc(N2CCCC2)c(F)cc1/C=C\[N+](=O)[O-],-113,2,58,+,-5
CCN(CC)C(=O)c1ncn2c1C(=O)N[C@H](C)C2,nt,nt,nt,nt,2
Cc1ccccc1C1=CC(=O)CC(C)(C)C1=O,nt,nt,nt,nt,0
COC(=O)C1=C(C)N(Cc2ccccc2C(F)(F)F)C(=NCc2ccc(OC)cc2)NC1c1cccc(F)c1 (stereo not given),nt,nt,nt,nt,-4
COc1ccc(/C=N/NC(=O)c2nn(-c3ccc(Cl)cc3)c(=O)c3c(N)scc23)cc1,11,5,66,i,-1
Cn1c(=O)c2c(ncn2Cc2ccc(O)c([N+](=O)[O-])c2)n(C)c1=O,nt,nt,nt,nt,3
O=C(CCCOc1ccc(Cl)cc1Cl)Nc1cc(S(=O)(=O)N2CCOCC2)ccc1N1CCOCC1,-4,nt,nt,nt,5
CCOC(=O)Cc1csc(NC(=S)NC(=O)c2ccccc2Br)n1,39*,-1,5,i,1
CON(Cc1ccccc1)S(=O)(=O)c1ccccc1Br,nt,nt,nt,nt,0
CCOc1ccc(C(=O)NC(C)(C)CC)cc1,0,-5,-4,+,-3
COc1ccc(N(C)S(=O)(=O)c2cccc(C(=O)Nc3nnc(C4CC4)s3)c2)cc1,-19,-7,8,i,6
Cc1ccc(NC(=O)Nc2nnc(CSCCOc3ccc(Cl)cc3)s2)cc1,-30,2,84,+,-5
Nc1cc(C(=O)O)ccc1Nc1ccc(F)c(F)c1,3,3,65*,+,5

# Screens deposited in PubChem by several laboratories.
